Measured values reported in ChEMBL document CHEMBL5678806, “NMS-P937, an orally available, specific small-molecule polo-like kinase 1 inhibitor with antitumor activity in solid and hematologic malignancies” (Mol Cancer Ther, 2012).
Active and inactive are the calls of the source. The calls are words filed in the database; no cut-off is given here.

Key:
[1] = target: Angiopoietin-1 receptor (Homo sapiens) (UniProt Q02763); assay: Inhibition of N-terminal His6-tagged recombinant human Tie2 (771 to end residues) expressed in baculovirus infected Sf21 cells assessed as residual activity at 1 uM relative to control
OVCAR-3 = assay: Antiproliferative activity against human OVCAR-3 cells assessed as inhibition of cell growth incubated for 72 hrs by cell-titer glo assay; type: functional, cell-based; details: OVCAR-3, 72 h
Method in brief: (§1)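 Cells from ATCC or ECACC, kept in supplier-recommended medium with 1% penicillin-streptomycin at 37°C, 5% CO₂. Seeded at 10,000–30,000/cm² (adherent) or 100,000/mL (nonadherent) in medium with 10% fetal calf serum. Dosed after 24 h in duplicate with serial dilutions. Viable cells read by CellTiter-Glo 72 h later. IC50 from sigmoidal fit. At least two independent experiments.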

HT-29 = assay: Antitumor activity against human HT-29 cells xenografted in nu/nu mouse assessed as tumor growth inhibition at 60 mg/kg, po administered for 10 days; type: functional, organism-based; details: time 10.0 day
[2] = target: Mitogen-activated protein kinase kinase kinase 5 (Homo sapiens) (UniProt Q99683); assay: Inhibition of N-Terminal GST and C-terminal His6-tagged recombinant human ASK1 (649 to 946 residues) expressed in E. coli cell assessed as residual activity at 0.1 uM relative to control
A2780 = assay: Induction of mitosis in human A2780 cells xenografted in nu/nu mouse assessed as decreased Histone H3 phosphorylation on Ser10 at 60 mg/kg, po administered for 12 to 24 hrs by immunohistochemistry analysis; type: functional, organism-based; details: time lower […], time upper 24.0 hrs
[3] = target: Serine/threonine-protein kinase PLK3 (Homo sapiens) (UniProt Q9H4B4); assay: Inhibition of PLK3 (unknown origin) at 10 micromol/L in presence of [gamma-33P]ATP relative to control; details: dose 10.0 µmol/L
[4] = Cmax in nu/nu mouse at 10 mg/kg, po by LC-MS analysis; type: ADME, organism-based; details: in vivo
[5] = target: Serine/threonine-protein kinase 17A (Homo sapiens) (UniProt Q9UEE5); assay: Inhibition of N-terminal 6His-tagged recombinant full-length human DRAK1 expressed in baculovirus infected Sf21 cells assessed as residual activity at 0.1 uM relative to control
KMS-11 = assay: Antiproliferative activity against human KMS-11 cells assessed as inhibition of cell growth incubated for 72 hrs by cell-titer glo assay; type: functional, cell-based; details: KMS-11, 72 h
Method in brief: (§2)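 Cells seeded at 10,000–30,000/cm² (adherent) or 100,000/mL (nonadherent) in medium with 10% fetal calf serum; after 24 h, treated in duplicate with serial dilutions for 72 h. Viable cell number read by CellTiter-Glo luminescence; IC50 from sigmoidal fit; at least two independent experiments.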

NCI-H1770 = assay: Antiproliferative activity against human NCI-H1770 cells assessed as inhibition of cell growth incubated for 72 hrs by cell-titer glo assay; type: functional, cell-based; details: NCI-H1770, 72 h; method in brief: as §1
[6] = target: cAMP-dependent protein kinase (PKA) (Homo sapiens) (UniProt P22694+P17612+P22612); assay: Inhibition of recombinant human full-length PKA expressed in E.coli BL21 (DE3) pLysS cells assessed as residual activity at 0.1 uM relative to control
LoVo = assay: Antiproliferative activity against human LoVo cells assessed as inhibition of cell growth incubated for 72 hrs by cell-titer glo assay; type: functional, cell-based; method in brief: as §2
[7] = target: Serine/threonine-protein kinase ULK3 (Homo sapiens) (UniProt Q6PHR2); assay: Inhibition of N-terminal 6His-tagged recombinant human full-length ULK3 expressed in baculovirus infected Sf21 cells assessed as residual activity at 1 uM relative to control
[8] = target: Calcium/calmodulin-dependent protein kinase type II subunit delta (Homo sapiens) (UniProt Q13557); assay: Inhibition of recombinant full length human CaMKIIdelta assessed as residual activity at 1 uM relative to control
SK-MEL-28 = assay: Antiproliferative activity against human SK-MEL-28 cells assessed as inhibition of cell growth incubated for 72 hrs by cell-titer glo assay; type: functional, cell-based; details: SK-MEL-28, 72 h
CAKI-1 = assay: Antiproliferative activity against human CAKI-1 cells assessed as inhibition of cell growth incubated for 72 hrs by cell-titer glo assay; type: functional, cell-based; details: CAKI-1, 72 h
Method in brief: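 Cells seeded 10,000–30,000/cm² (adherent) or 100,000/mL (suspension) in medium with 10% fetal calf serum; after 24 h treated in duplicate with serial dilutions for 72 h. Viable cells read by CellTiter-Glo luminescence; IC50 from sigmoidal fit; at least two independent experiments.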

HDQ-P1 = assay: Antiproliferative activity against human HDQ-P1 cells assessed as inhibition of cell growth incubated for 72 hrs by cell-titer glo assay; type: functional, cell-based; details: HDQ-P1, 72 h
Method in brief: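 Cells seeded at 10,000–30,000/cm² (adherent) in medium with 10% fetal calf serum; after 24 h treated in duplicate with serial dilutions for 72 h. Viable cell number read by CellTiter-Glo luminescence. IC50 from sigmoidal curve fit; at least two independent experiments.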

[9] = target: Serine/threonine-protein kinase STK11 (Homo sapiens) (UniProt Q15831); assay: Inhibition of N-terminal 6His-tagged recombinant full-length human LKB1 expressed in Sf21 cells assessed as residual activity at 0.1 uM relative to control
HCC70 = assay: Antiproliferative activity against human HCC70 cells assessed as inhibition of cell growth incubated for 72 hrs by cell-titer glo assay; type: functional, cell-based; details: HCC70, 72 h; method in brief: as §2
[10] = AUC in male cynomolgus monkey at 5 mg/kg, iv by LC-MS analysis; type: ADME, organism-based, Macaca fascicularis; details: in vivo
HeLa = assay: Antiproliferative activity against human HeLa cells assessed as inhibition of cell growth incubated for 72 hrs by cell-titer glo assay; type: functional, cell-based; method in brief: as §2
[11] = target: Rho-associated protein kinase 2 (Homo sapiens) (UniProt O75116); assay: Inhibition of N-terminal His6-tagged recombinant human ROCK-II (11 to 552 residues) expressed in baculovirus infected Sf21 cells assessed as residual activity at 0.1 uM relative to control
[12] = target: Protein kinase C delta type (Homo sapiens) (UniProt Q05655); assay: Inhibition of N-terminal His6-tagged recombinant human PKCdelta (2 to end residues) expressed in Sf21 cells assessed as residual activity at 1 uM relative to control
[13] = Inhibition of AUR2 (unknown origin) in presence of [gamma-33P]ATP; parameters: species or system Homo sapiens
[14] = target: Serine/threonine-protein kinase MARK2 (Homo sapiens) (UniProt Q7KZI7); assay: Inhibition of N-terminal His6-tagged recombinant full-length human PAR-1Balpha expressed in baculovirus infected Sf21 cells assessed as residual activity at 1 uM relative to control
HCT-116 = assay: Antitumor activity against human HCT-116 cells xenografted in nu/nu mouse assessed as tumor growth inhibition at 60 mg/kg, po administered for 8 days relative to control; type: functional; details: HCT-116, 192 h, time 8 day, read-out: TGI
[15] = target: Inhibitor of nuclear factor kappa-B kinase subunit beta (Homo sapiens) (UniProt O14920); assay: Inhibition of N-terminal His6 tagged recombinant full-length human IKKbeta expressed in baculovirus infected Sf21 cells assessed as residual activity at 0.1 uM relative to control
Inhibitor of nuclear factor kappa-B kinase subunit beta (Homo sapiens), sequence (O14920 whole entry): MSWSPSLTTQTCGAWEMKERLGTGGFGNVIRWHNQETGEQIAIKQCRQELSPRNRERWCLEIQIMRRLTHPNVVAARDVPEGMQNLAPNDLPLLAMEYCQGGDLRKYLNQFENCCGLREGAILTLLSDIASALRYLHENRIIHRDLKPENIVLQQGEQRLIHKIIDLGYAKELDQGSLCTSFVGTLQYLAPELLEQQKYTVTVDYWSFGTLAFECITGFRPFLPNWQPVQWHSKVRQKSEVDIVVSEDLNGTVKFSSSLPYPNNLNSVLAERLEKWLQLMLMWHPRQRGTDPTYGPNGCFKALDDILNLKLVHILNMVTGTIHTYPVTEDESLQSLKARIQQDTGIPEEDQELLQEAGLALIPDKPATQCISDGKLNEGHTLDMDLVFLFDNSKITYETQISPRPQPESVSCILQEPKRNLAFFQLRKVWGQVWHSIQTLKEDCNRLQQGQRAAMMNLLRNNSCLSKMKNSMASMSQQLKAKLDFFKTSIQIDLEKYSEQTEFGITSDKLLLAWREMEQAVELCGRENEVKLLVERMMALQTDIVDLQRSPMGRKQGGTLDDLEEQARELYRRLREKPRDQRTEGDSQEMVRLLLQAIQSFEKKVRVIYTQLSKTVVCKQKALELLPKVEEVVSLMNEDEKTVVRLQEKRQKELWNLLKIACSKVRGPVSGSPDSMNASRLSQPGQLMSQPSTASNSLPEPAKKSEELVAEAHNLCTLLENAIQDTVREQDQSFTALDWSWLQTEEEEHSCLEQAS

Rho-associated protein kinase 2 (Homo sapiens), sequence (O75116 whole entry, looked up, the tested form may be a part): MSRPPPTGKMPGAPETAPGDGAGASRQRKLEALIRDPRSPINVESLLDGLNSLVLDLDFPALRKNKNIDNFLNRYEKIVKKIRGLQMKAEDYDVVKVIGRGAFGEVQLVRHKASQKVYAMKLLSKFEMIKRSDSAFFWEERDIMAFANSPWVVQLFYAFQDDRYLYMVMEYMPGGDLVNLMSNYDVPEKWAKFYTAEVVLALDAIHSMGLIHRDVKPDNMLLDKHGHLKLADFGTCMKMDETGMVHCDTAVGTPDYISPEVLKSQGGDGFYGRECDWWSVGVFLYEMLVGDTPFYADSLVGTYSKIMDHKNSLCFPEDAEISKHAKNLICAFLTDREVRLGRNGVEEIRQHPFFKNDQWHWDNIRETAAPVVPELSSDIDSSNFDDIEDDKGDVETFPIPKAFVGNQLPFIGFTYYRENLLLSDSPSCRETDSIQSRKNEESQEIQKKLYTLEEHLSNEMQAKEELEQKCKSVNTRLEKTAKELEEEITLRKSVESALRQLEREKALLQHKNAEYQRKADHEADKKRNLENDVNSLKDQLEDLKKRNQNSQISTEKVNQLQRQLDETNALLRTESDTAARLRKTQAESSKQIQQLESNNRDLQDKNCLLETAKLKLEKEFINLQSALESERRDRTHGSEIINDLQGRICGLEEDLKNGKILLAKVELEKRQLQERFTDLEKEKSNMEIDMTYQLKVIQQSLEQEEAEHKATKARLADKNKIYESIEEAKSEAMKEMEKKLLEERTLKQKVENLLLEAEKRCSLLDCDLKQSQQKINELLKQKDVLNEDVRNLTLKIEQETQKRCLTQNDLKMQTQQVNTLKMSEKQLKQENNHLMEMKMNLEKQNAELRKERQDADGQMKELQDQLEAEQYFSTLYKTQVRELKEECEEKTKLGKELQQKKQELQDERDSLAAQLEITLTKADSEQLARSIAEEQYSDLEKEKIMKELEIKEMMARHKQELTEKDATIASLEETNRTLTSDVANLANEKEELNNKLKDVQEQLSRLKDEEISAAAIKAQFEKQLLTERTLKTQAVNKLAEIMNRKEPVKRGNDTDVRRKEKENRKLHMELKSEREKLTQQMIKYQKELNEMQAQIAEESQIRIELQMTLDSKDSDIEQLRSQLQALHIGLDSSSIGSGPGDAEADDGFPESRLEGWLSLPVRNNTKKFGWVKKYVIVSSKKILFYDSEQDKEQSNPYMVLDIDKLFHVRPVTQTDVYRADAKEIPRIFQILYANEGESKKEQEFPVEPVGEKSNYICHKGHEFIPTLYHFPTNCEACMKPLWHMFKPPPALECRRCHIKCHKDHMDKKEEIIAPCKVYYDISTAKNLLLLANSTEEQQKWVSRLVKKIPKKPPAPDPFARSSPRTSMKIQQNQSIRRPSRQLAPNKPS
Calcium/calmodulin-dependent protein kinase type II subunit delta (Homo sapiens), sequence (Q13557 whole entry): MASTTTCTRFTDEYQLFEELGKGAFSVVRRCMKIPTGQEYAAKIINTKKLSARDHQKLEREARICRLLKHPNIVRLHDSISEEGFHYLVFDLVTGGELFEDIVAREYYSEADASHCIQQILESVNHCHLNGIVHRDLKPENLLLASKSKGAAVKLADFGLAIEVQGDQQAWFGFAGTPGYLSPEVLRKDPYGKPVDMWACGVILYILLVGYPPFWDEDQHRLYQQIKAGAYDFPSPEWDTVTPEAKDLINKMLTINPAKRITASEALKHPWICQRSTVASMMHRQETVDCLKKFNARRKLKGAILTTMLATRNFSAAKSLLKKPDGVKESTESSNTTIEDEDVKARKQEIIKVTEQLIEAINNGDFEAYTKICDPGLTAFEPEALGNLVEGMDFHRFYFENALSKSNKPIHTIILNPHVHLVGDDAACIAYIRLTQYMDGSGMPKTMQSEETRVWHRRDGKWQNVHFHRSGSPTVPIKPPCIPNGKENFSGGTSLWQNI
Serine/threonine-protein kinase 17A (Homo sapiens), sequence (Q9UEE5 whole entry): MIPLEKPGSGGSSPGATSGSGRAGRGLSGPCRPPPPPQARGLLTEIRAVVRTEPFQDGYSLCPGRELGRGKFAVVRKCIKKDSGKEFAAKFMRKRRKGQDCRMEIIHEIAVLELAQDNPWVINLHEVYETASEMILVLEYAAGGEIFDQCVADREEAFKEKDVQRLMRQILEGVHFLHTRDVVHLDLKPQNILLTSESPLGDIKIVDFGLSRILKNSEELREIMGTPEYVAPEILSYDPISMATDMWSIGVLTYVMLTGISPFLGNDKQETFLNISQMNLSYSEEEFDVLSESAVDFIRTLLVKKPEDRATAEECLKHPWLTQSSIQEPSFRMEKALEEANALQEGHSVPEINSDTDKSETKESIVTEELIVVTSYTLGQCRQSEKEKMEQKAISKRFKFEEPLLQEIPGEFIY
Serine/threonine-protein kinase PLK3 (Homo sapiens), sequence (Q9H4B4 whole entry, looked up): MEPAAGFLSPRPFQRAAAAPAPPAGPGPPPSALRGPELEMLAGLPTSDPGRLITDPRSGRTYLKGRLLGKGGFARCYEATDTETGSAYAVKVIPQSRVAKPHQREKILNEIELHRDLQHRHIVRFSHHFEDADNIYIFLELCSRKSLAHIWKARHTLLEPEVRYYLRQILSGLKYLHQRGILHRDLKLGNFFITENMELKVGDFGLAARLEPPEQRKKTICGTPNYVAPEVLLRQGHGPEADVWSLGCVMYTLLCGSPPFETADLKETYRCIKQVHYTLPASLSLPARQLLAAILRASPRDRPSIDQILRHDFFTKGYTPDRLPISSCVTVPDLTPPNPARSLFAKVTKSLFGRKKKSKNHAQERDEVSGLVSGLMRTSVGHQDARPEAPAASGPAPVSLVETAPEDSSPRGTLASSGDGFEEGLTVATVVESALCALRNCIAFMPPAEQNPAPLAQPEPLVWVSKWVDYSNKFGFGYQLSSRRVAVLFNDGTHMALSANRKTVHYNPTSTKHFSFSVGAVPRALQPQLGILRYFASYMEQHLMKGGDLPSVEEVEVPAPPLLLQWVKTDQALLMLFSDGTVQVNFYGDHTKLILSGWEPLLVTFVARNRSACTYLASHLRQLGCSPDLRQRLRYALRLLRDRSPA
Protein kinase C delta type (Homo sapiens), sequence (Q05655 whole entry, looked up): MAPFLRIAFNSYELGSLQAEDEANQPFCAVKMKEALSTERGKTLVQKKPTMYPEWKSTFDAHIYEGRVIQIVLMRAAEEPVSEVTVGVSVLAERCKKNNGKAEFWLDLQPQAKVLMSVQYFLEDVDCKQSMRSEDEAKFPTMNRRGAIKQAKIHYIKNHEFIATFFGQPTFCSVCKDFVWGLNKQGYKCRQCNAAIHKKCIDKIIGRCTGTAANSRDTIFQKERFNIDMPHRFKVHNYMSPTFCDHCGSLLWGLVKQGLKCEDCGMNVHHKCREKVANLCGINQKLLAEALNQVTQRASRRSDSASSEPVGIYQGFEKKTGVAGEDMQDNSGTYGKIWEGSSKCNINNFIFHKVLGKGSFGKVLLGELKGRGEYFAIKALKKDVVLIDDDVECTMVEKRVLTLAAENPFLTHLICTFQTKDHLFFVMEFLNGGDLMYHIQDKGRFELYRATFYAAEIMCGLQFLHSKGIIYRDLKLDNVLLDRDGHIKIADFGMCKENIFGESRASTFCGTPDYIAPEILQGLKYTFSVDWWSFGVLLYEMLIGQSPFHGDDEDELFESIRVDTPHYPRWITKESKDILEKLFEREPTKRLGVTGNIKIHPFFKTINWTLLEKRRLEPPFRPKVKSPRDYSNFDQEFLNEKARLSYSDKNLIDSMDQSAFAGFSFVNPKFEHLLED
Serine/threonine-protein kinase ULK3 (Homo sapiens), sequence (Q6PHR2 whole entry): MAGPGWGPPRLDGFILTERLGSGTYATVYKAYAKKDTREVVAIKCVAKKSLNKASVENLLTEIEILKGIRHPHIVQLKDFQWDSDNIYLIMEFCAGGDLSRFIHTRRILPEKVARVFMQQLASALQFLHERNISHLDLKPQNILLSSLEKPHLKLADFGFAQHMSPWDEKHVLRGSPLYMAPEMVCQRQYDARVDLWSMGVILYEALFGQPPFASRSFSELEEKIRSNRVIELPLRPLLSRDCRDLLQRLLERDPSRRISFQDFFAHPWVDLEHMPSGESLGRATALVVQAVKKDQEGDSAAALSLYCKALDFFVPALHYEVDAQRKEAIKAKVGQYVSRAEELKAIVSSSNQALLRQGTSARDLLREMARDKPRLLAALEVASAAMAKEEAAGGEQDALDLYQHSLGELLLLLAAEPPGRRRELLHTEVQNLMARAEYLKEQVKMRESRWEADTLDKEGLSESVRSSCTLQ

CN1CCN(c2ccc(OC(F)(F)F)c(Nc3ncc4c(n3)-c3c(c(C(N)=O)nn3CCO)CC4)c2)CC1 [ONVANSERTIB]
Activity [1]: 114%
IC50 (OVCAR-3): 41 nM
TGI (HT-29): Active
Activity [2]: 123%
Activity (A2780): Active
inhibition [3]: 40.2%
Cmax [4]: 600 nM
Activity [5]: 58%
IC50 (KMS-11): 46 nM
IC50 (NCI-H1770): 68 nM
Activity [6]: 141%
IC50 (LoVo): 65 nM
Activity [7]: 127%
Activity [8]: 74%
IC50 (SK-MEL-28): 78 nM
IC50 (CAKI-1): 515 nM
IC50 (HDQ-P1): 51 nM
Activity [9]: 113%
IC50 (HCC70): 279 nM
AUC [10]: 14.1 µM·h
IC50 (HeLa): 60 nM
Activity [11]: 132%
Activity [12]: 93%
IC50 [13]: > 10000 nM
Activity [14]: 87%
inhibition in vivo at 60 mg/kg (HCT-116): 79%
Activity [15]: 122%
